An excerpt weighted towards active compounds, which were near 3.1% of everything screened.
CHO parental Ca: ATP-evoked calcium signal inhibitors, parental CHO, primary screen, counter-screen for OX1R antagonist project, cell-based, fluorescence, Fluo-8 calcium dye; AID 463079, 2010; actives 0.63% (n = 330,000); inhibition, % at 5.6 µM; parental CHO-K1, ATP-induced calcium, Fluo-8 fluorescence;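 active means inhibition above that plate's mean sample inhibition plus 3 SD, cut at about 26% in these data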;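 further: 0% = ATP-challenged DMSO wells and 100% = DMSO wells without ATP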
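Assay system – parental CHO cells · Reagent – ATP stimulus · Detection – intracellular calcium via Fluo-8 no-wash fluorescent dye · Evaluation – percent inhibition of ATP-evoked calcium rise, normalized to controls · Controls – ATP wells versus no-ATP DMSO wells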
GalR3 antagonist: GalR3 antagonists in HEK293 cells, primary screen, cell-based, fluorescence readout; HEK293 GalR3-CNG cAMP membrane potential fluorescence; galR3 body fused to GalR1 C-terminus; inhibition, % at 3 µM; actives 0.44% (n = 360,000); AID 651719, 2012;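 active means inhibition above the screen-wide average plus 3 SD, cut at about 13% in these data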;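 further: forskolin and galanin both at EC90 stimulate the cells; cAMP rise reported by CNG channel membrane potential dye signal; 0% = forskolin plus galanin with DMSO and 100% = forskolin alone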
GPR7 antag: GPR7 receptor antagonists, primary screen, cell-based, fluorescence, single concentration. Neuropeptides B/W receptor type 1 (Homo sapiens), P48145. GPR7-expressing cells, fluorescence antagonist assay. inhibition, % at 4.4 µM. actives 1.1% (n = 290,000). AID 1861, 2009; in the data active means inhibition above about 16%, passing the limit was not always enough;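 further: cells stimulated with the agonist NPW; 0% = agonist with vehicle and 100% = vehicle without agonist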
Target sequence (P48145 whole entry, looked up): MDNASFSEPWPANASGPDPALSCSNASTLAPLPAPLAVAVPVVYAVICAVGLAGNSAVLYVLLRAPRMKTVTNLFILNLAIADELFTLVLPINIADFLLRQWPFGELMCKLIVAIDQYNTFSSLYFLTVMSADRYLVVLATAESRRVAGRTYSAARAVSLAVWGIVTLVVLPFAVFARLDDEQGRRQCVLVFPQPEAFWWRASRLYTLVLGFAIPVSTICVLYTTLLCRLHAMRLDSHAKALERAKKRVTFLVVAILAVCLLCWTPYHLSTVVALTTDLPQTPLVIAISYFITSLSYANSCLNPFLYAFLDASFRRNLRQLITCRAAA
OX1R antag-1: OX1R (HCRTR1) antagonists, primary screen, fluorescence, CHO/OX1R cells, Fluo-8 calcium, orexin A; Orexin/Hypocretin receptor type 1 (Homo sapiens), O43613; Fluo-8 calcium fluorescence; inhibition, % at 5 µM; actives 0.43% (n = 330,000);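 active means inhibition above its plate's threshold, mean inhibition of all tested compounds on the plate plus 3 SD, cut at about 37% in these data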;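 further: 0% = orexin A challenge wells and 100% = SB-334867-A antagonist wells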
OX1R antag-2: antagonists of human orexin 1 receptor (OX1R). Orexin/Hypocretin receptor type 1 (Homo sapiens), O43613. OX1R-expressing cells, FRET antagonist read-out. inhibition, % at 6.6 µM. actives 1.8% (n = 330,000). AID 485270, 2010; in the data active means inhibition mostly above about 38%, no sharp cut-off; inactive means mostly below about 40%;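 further: 0% = agonist challenge alone and 100% = reference antagonist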
OX1R Ca confirm: OX1R (HCRTR1) antagonists, confirmation, fluorescence, CHO/OX1R cells, Fluo-8 calcium, orexin A | shares compounds with OX1R antag-1 | orexin A calcium Fluo-8 fluorescence | actives 38% (n = 1,100) | inhibition, % at 5 µM | AID 492963, 2010; in the data active means inhibition above about 29%;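 further: 0% = agonist challenge alone and 100% = reference antagonist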
CHO Ca triplic: ATP-evoked calcium inhibition in parental CHO, counter-screen for OX1R antagonist project, cell-based, fluorescence, CHO-K1, triplicate; shares compounds with OX1R antag-1; ATP-induced calcium, Fluo-8 fluorescence; inhibition, % at 5.6 µM; actives 9.3% (n = 1,100);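 active means inhibition above a per-plate limit, the mean inhibition of that plate's test compounds plus 3 SD, cut at about 25% in these data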;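 further: 0% = ATP challenge with DMSO and 100% = DMSO without ATP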
* marks the source's active call; other numbers are inactive results; / = no result shown.

SMILES	CHO parental Ca	GalR3 antagonist	GPR7 antag	OX1R antag-1	OX1R antag-2	OX1R Ca confirm	CHO Ca triplic
CN(Cc1c(C(=O)N/N=C/c2cccc(Cl)c2)nnn1-c1nonc1N)c1ccccc1	-5.2	-8.9	8.1	38.0	46.5	9.8	-6.8
CCOc1ccc(S(=O)(=O)n2cnc3cc(C)c(C)cc32)cc1	0.8	-1.3	8.0	60.2*	21.8	-0.6	58.9*
O=C(Nc1ccc(Cl)cc1)c1ccc(OCC2CCCO2)cc1 (stereo not drawn)	-9.2	-5.8	9.3	-1.4	5.9	/	/
COc1ccc(N2C(=O)CC(Nc3ccc(N4CCOCC4)cc3)C2=O)c(OC)c1 (stereo not drawn)	5.5	-1.9	-13.7	-6.7	42.3	/	/
c1ccc(Nc2nc(NCc3ccco3)c3ccccc3n2)cc1	18.4	3.6	-8.7	31.1	16.4	15.2	15.5
Cc1ccc(-n2nnnc2SCn2nnc3ccccc3c2=O)c(C)c1	7.6	-6.7	-6.5	41.6*	10.2	11.7	20.7
CC(C)OC(=O)CSc1nc2c(c(C3CC=CCC3)c1C#N)CCC2 (stereo not drawn)	6.1	-2.6	4.3	53.7*	18.4	-10.7	-3.5
COc1ccc(NC(=O)Nc2ccc3oc(C)nc3c2)cc1	-14.7	-0.8	8.3	-19.2	15.6	/	/
COc1cccc(C(=O)N2CCN(C(=O)c3ccc(-c4ccccc4)cc3)CC2)c1OC	-5.0	-3.6	-0.6	-37.0	2.0	/	/
COc1ccc(CNC(=O)COC(=O)[C@H](Cc2c[nH]c3ccccc23)NC(=O)c2cccs2)cc1	12.0	-0.6	1.4	48.8*	13.3	59.6*	10.4
COC(=O)[C@@]12C[C@@H](CC(=O)NCc3ccc(C)o3)C(=O)N(Cc3cccc4ccccc34)C1=CCC(C)(C)C2	/	-6.5	/	/	/	/	/
CCOC(=O)C1=CCN(S(=O)(=O)c2ccc(Cl)cc2)C1c1cccc(Br)c1 (stereo not drawn)	/	-3.8	/	/	/	/	/
CCOC(=O)Cc1c(-c2cccc(Br)c2)nc2c3ccccc3ccn12	/	-5.7	/	/	/	/	/
Cc1ccc(Nc2nc3ccccc3nc2Nc2c(C)n(C)n(-c3ccccc3)c2=O)cc1	-3.4	-3.1	-3.9	56.6*	13.6	3.4	4.5
O=C(Nc1cccc(F)c1)N1CCc2nc(NCc3cccc(Oc4ccccc4)c3)ncc2C1	/	-9.4	/	/	/	/	/
Cc1nn(C)c(C(=O)Nc2ccc(Cl)c([N+](=O)[O-])c2)c1Cl	2.6	-2.9	-4.9	36.2	5.4	2.1	0.2
CC[C@@]1(O)C(=O)OCc2c1cc1n(c2=O)Cc2cc3c(N)cccc3nc2-1	-3.5	-5.7	/	-10.9	51.8	/	/
CCOC(=O)C1=CC[C@@H](c2ccccc2)N(S(=O)(=O)c2ccc(C)cc2)[C@H]1C#N	/	-0.1	/	/	/	/	/
COCCNC(=O)C1(C)CCCN(C(=O)CCc2ccccc2)C1 (stereo not drawn)	/	-5.2	/	/	/	/	/
COC(C[C@@H]1O[C@@H]1[C@@H](O)[C@H](C)OCc1ccccc1)OC	/	-6.2	/	/	/	/	/
Cc1ccsc1C(=O)N1CCCC(N(C)Cc2ccccc2)C1 (stereo not drawn)	-3.9	-3.6	-8.6	37.7	3.9	-4.7	-4.2
Cc1ccn2c(NCc3ccccc3)c(-c3cccc(SC4CCCCC4)c3)nc2c1	14.7	-0.5	/	56.2	31.5	18.3	-3.9
CCC(NC(=O)c1cc(COc2cc(C)c(Cl)c(C)c2)on1)c1ccncc1 (stereo not drawn)	16.6	-2.7	16.6	42.3*	17.5	27.2	7.3
O=S1(=O)CCSC[C@@H](CN2CCN(c3ccccc3)CC2)N1	/	-4.3	/	/	/	/	/
O=C(CSc1ccccc1)NC1=NCCS1	0.5	-3.1	-16.6	-17.2	11.2	/	/
CCOC(=O)c1ccc(NC(=S)N2CCSC2c2ccc(Cl)cc2)cc1 (stereo not drawn)	28.1	-2.1	0.0	40.5	3.0	90.6*	73.5*
COc1ccccc1-c1nc2s/c(=C\c3cccs3)c(=O)n2n1	1.2	1.1	-8.2	-4.7	-0.8	/	/

Screening data (PubChem)
